Experimental data reported in ChEMBL document CHEMBL1828537, “Halogenated 2'-benzoylpyridine thiosemicarbazone (XBpT) chelators with potent and selective anti-neoplastic activity: relationship to intracellular redox activity” (J Med Chem, 2011).

Assays:
SK-N-MC [1] = assay: Antiproliferative activity against human SK-N-MC cells after 72 hrs by MTS assay; type: functional, cell-based
SK-N-MC [2] = assay: Induction of Fe efflux in human SK-N-MC cells assessed as release of intracellular 59Fe up to 25 uM after 3 hrs by gamma-scintillation counting; type: functional
[3] = Toxicity in human SK-N-MC cells assessed as cell viability after 3 hrs by trypan blue staining; type: cell-based; parameters: concentration or dose not given beside the values; settings: read-out: Activity
Outline: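 Viability of SK-N-MC cells judged by Trypan blue staining after the 3 h chelator incubation used in the 59Fe mobilization assays.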

SK-N-MC [4] = assay: 59Fe uptake from transferrin in human SK-N-MC cells at 25 uM after 3 hrs relative to control
M109 = assay: Anticancer activity against mouse M109 cells xenografted in iv dosed CD2F1 mouse assessed as reduction in tumor growth after 5 days; type: functional
MRC5 = assay: Cytotoxicity against human MRC5 cells after 72 hrs […]; type: cell-based; settings: MRC5, 72 h
[5] = Therapeutic index, ratio of IC50 for human MRC5 cells to IC50 for human SK-N-MC cells; type: cell-based; settings: MRC5 cells and SK-N-MC cells, read-out: Ratio IC50
SK-N-MC [6] = assay: Induction of intracellular reactive oxygen species production in human SK-N-MC cells assessed as oxidation of H2DCF into DCF at 25 uM after 3 hrs by FACS analysis relative to control; type: functional

SMILES | IC50 (SK-N-MC [1]) [nM] | Activity (SK-N-MC [2]) [%] | viability at 3 h [3] [%] | level, % of control at 25 µM (SK-N-MC [4]) [%] | inhibition (INH) (M109) [%] | IC50 (MRC5) [nM] | selectivity ratio [5] | Activity (SK-N-MC [6]) [%]
CC(=O)N(O)CCCCCNC(=O)CCC(=O)N(O)CCCCCNC(=O)CCC(=O)N(O)CCCCCN [DEFEROXAMINE] | 22700 | 23 | > 99 | 74 |  |  |  | 
NC(=S)N/N=C(\c1ccccc1)c1ccccn1 | 5590 |  | > 99 |  |  | > 25000 |  | 
CNC(=S)N/N=C(\c1ccccc1)c1ccccn1 | 24 |  | > 99 |  |  | 2320 | 96 | 114
O=C(N/N=C/c1c(O)ccc2ccccc12)c1ccncc1 | 2530 | 55 | > 99 | 6 |  |  |  | 

Stronger by IC50 (SK-N-MC [1]), values ahead:

IC50 (SK-N-MC [1]) [nM] | SMILES | Activity (SK-N-MC [2]) [%] | viability at 3 h [3] [%] | level, % of control at 25 µM (SK-N-MC [4]) [%] | inhibition (INH) (M109) [%] | IC50 (MRC5) [nM] | selectivity ratio [5] | Activity (SK-N-MC [6]) [%]
12 | CCNC(=S)N/N=C(\c1ccccc1)c1ccccn1 |  | > 99 |  |  | 738 | 64 | 138
9 | CN(C)C(=S)N/N=C(\c1ccccc1)c1ccccn1 |  | > 99 |  |  | 1010 | 116 | 156
4 | CN(C)C(=S)NN=C(c1ccccn1)c1ccccn1 | 53 | > 99 | 4 | 50 |  |  | 
